Active and inactive are the calls of the source. No cut-off for these calls is given here.

In general, IC50 refers to the concentration that inhibits the measured activity by half. What is called inhibition is the share of the control response that was lost under treatment. Usually pKa stands for the pH at which an ionisable group is half protonated. A low value points to a stronger acid or weaker base. In general, Tm refers to the temperature at which the thermal transition is half complete.

Series [1] deals with MDA-MB-231. In words: Induction of DNA double strand breaks in human MDA-MB-231 cells assessed as gammaH2AX phosphorylation at 10 uM incubated for 16 hrs by flow cytometry (reference value: 6.1 +/-0.7%). The series is classed as functional. On the technique in general: In flow cytometry, cells or beads pass a laser one at a time.
The test system of series [2] is HCT-116. In words: Antiproliferative activity against human HCT116 cells assessed as reduction in cell viability after 4 days by [3H]-thymidine incorporation assay. The series is classed as functional, cell-based. In short, it runs like this:
(§1)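 MDA-MB-231 and HCT116 cells (ATCC) seeded at 3000 cells/well on tissue-culture-treated plates as monolayers and incubated 3 days. Compound then added for four days. 3H-thymidine pulse of 0.04 µCi/well for 5 h before harvest. Proliferation read as 3H-thymidine incorporation into S-phase DNA. Mean % of untreated cells is reported; IC50 is the concentration giving 50% inhibition.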

Series [3] deals with Calf thymus DNA. In words: Binding affinity to calf thymus DNA assessed as binding constant by emission titration analysis. The following applies: Bos taurus. The series is classed as nucleic-acid assay.
Series [4] deals with MDA-MB-231. In words: Induction of DNA double strand breaks in human MDA-MB-231 cells assessed as gammaH2AX phosphorylation at 1 uM incubated for 16 hrs by flow cytometry (reference value: 6.1 +/-0.7%). The series is classed as functional.
For series [5], the system named is MDA-MB-231. Nature of the series: Antiproliferative activity against human MDA-MB-231 cells assessed as reduction in cell viability after 4 days by [3H]-thymidine incorporation assay. The format is functional, cell-based. In short, it runs like this:
as §1
In general terms: Incorporation of labelled thymidine or its analogues reports DNA synthesis.

For series [6], the system named is HCT-116. Nature of the series: Antiproliferative activity against human HCT116 cells assessed as reduction in cell viability at 10 uM after 4 days by [3H]-thymidine incorporation assay relative to control. The format is functional. In short, it runs like this: as §1
The test system of series [7] is MDA-MB-231. In words: Induction of DNA double strand breaks in human MDA-MB-231 cells assessed as gammaH2AX phosphorylation at 5 uM incubated for 16 hrs by flow cytometry (reference value: 6.1 +/-0.7%). The series is classed as functional.
Series [8] is described as follows: Stability of carbenium ionic form, pKR+ of the compound by spectrophotometric analysis. The format is physicochemical. In short, it runs like this: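 Calibration of molar absorbance at the 330 nm peak, made with the compound in 0.1 M acetic acid, where the alcohol is completely ionised. pKR+ derived from the absorbance relationship in eqn (1).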
In series [9] the test system is HCT-116. Nature of the series: Antiproliferative activity against human HCT116 cells cultured as 3D-spheroids assessed as reduction in cell viability after 4 days by [3H]-thymidine incorporation assay. The format is functional, cell-based. In short, it runs like this: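 HCT116 spheroids: 4000 cells/well seeded in ultra-low attachment plates, then centrifuged at 1000 × g for 10 min to start spheroid formation. After 3 days, compounds added for four days. 3H-thymidine (0.08 µCi/well) added 16 h before harvest. Inhibition read as thymidine incorporation relative to untreated cells. IC50 is the concentration giving 50% inhibition.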

The subject of series [10] is MDA-MB-231. Nature of the series: Antiproliferative activity against human MDA-MB-231 cells assessed as reduction in cell viability at 10 uM after 4 days by [3H]-thymidine incorporation assay relative to control. The series is classed as functional. In short, it runs like this:
as §1

Series [11] can be described thus: Dissociation constant, pKa of the compound. The series is classed as physicochemical.
In series [12] the test system is MDA-MB-231. In words: Cell cycle arrest in human MDA-MB-231 cells assessed as accumulation at S-phase at 1 uM incubated for 16 hrs by flow cytometry. The series is classed as functional, cell-based. In short, it runs like this:
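Cells seeded at 106 per well in 6-well plates, exposed to compound for 16 h, harvested, washed, blocked in 1% FCS/PBS. Stained with anti-γH2AX (phospho-Ser139, 1:500, 2 h, room temperature), then Alexa 488 anti-mouse Fab (1:400, 1 h, room temperature, dark). Counterstained with RNase (1 µg/mL) plus propidium iodide (10 µg/mL) for 30 min. Cell-cycle profiles read by flow cytometry.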

Series [13] deals with Calf thymus DNA. In words: Binding affinity to calf thymus DNA assessed as binding constant at 1 uM incubated for 24 hrs by competitive dialysis technique. The series is classed as nucleic-acid assay. The settings on record: Bos taurus.
Series [14] deals with MDA-MB-231. Nature of the series: Antiproliferative activity against human MDA-MB-231 cells assessed as cell viability at 10 uM after 4 days by [3H]-thymidine incorporation assay relative to control. The format is functional. The following applies: read-out: Activity. In short, it runs like this: as §1
The subject of series [15] is MDA-MB-231. Nature of the series: Cell cycle arrest in human MDA-MB-231 cells assessed as accumulation at G2 phase at 1 to 10 uM incubated for 16 hrs by flow cytometry. The series is classed as functional, cell-based.
For the next series, the system named is dsDNA. In words: Binding affinity to 12-mer duplex oligonucleotide (unknown origin) assessed as melting temperature at 5 uM in sodium phosphate buffer at pH 7 by UV-VIS spectrophotometry (reference value: 52.8 degC). The series is classed as nucleic-acid assay.
In series [16] the test system is HCT-116. In words: Antiproliferative activity against human HCT116 cells assessed as cell viability at 10 uM after 4 days by [3H]-thymidine incorporation assay relative to control. The series is classed as functional. The settings on record: read-out: Activity. In short, it runs like this:
as §1

The subject of series [17] is MDA-MB-231. Nature of the series: Cell cycle arrest in human MDA-MB-231 cells assessed as accumulation at S-phase at 1 to 10 uM incubated for 16 hrs by flow cytometry. The format is functional, cell-based.
For series [18], the system named is Calf thymus DNA. In words: Binding affinity to calf thymus DNA assessed as binding constant at 25 uM in sodium phosphate buffer solution at pH 7 by UV-Visible spectrophotometry. The series is classed as nucleic-acid assay. The following applies: Bos taurus.
Series [19] relates to MDA-MB-231. Nature of the series: Cell cycle arrest in human MDA-MB-231 cells assessed as accumulation at G1 phase at 1 to 10 uM incubated for 16 hrs by flow cytometry. The series is classed as functional, cell-based.

With `CCCn1c2cccc3oc4cccc5oc6cccc1c6[c+](c45)c32`, the Activity with MDA-MB-231 [1] is 27.8%; in the series on MDA-MB-231 [4], 12.9%; in the series with MDA-MB-231 [7], 30.6%. Besides, the IC50 in the series on HCT-116 [2] is 256 to 321 nM; in the series on MDA-MB-231 [5], 87.5 nM; in the series with HCT-116 [9], 38 nM. In addition, in the series on Calf thymus DNA [3], the Kb amounted to 8.1 ×10⁶ /M. The inhibition result with HCT-116 [6] and in the series with MDA-MB-231 [10] was “Active” in each case. The “pKR+” value in series [8] is 14.5.

With `CCCCn1c2cccc3c2[c+]2c4c1cccc4n(CCCC)c1cccc(c12)n3CCCC.F[B-](F)(F)F`, in the series on HCT-116 [6], the inhibition entry was “Active”. For the same compound, the “pKR+” value in series [8] is on record as 23.7.

As to `c1cc2[nH]c3cccc4oc5cccc6oc(c1)c2[c+](c34)c65`, the inhibition at 10 µM in the series with HCT-116 [6] and in the series on MDA-MB-231 [10] was 12 to 25% each time. Also, the pKa in series [11] was determined as 5.7.

Take `CC[C@@]1(O)C(=O)OCc2c1cc1n(c2=O)Cc2cc3ccccc3nc2-1` [CAMPTOTHECIN]: the IC50 is 8.5 nM in the series with HCT-116 [2] and 28.4 nM in the series on MDA-MB-231 [5]. In addition, the outcome in the series on MDA-MB-231 [12] was Active. In addition, in the series on MDA-MB-231 [4], the Activity worked out at 73.6%.

On to `c1cc2oc3cccc4oc5cccc6oc(c1)c2[c+](c34)c65`, for which the values for the Activity in the series with MDA-MB-231 [1], in the series on MDA-MB-231 [4] and with MDA-MB-231 [7] were 43.6%, 8.8% and 57.5%, respectively. Moreover, the IC50 in the series with HCT-116 [2] was 708 nM; with MDA-MB-231 [5], 448 nM; in the series on HCT-116 [9], more than 1000 nM. In addition, the Kb in the series with Calf thymus DNA [13] and in the series with Calf thymus DNA [18] was 4.1 ×10⁴ /M each time. In addition, the viability at 10 µM in the series with MDA-MB-231 [14] and with HCT-116 [16] was less than 1% in each case. Also, the “pKR+” value in series [8] worked out at 9.1. Further, the outcome in the series with MDA-MB-231 [15] and with MDA-MB-231 [19] was Active. The melting temperature (Tm) in the series with dsDNA amounted to 57.3 °C. Besides, the result in the series with MDA-MB-231 [17] was inactive.

As to `CCCn1c2cccc3oc4cccc5c4[c+](c32)c2c1cccc2n5CCC`, the Activity in the series with MDA-MB-231 [1] was determined as 2.4%; in the series with MDA-MB-231 [4], 13.6%; in the series with MDA-MB-231 [7], 1.3%. In addition, the IC50 with HCT-116 [2] is 106 to 111 nM; in the series on MDA-MB-231 [5], 77.5 nM; with HCT-116 [9] it was 21 nM. Further, the inhibition entry in the series on HCT-116 [6] and in the series with MDA-MB-231 [10] was “Active” throughout. The “pKR+” value in series [8] is 19.4.

(Values after ChEMBL document CHEMBL4373677, “The cytotoxic potential of cationic triangulenes against tumour cells” (Medchemcomm, 2019).)
